INS promoter act: activators of insulin promoter-driven GFP, primary screen, imaging, TRM-6 cells (human fetal islet line), eGFP reporter, cell count; plate-scaled: unstimulated 0, stimulated control 100; AID 1296, 2008; activation, % at 2 µM; hit rate 0.81% among 130,000;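 active = activation at 2 µM above a set limit, confirmed on inspection of the cell images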;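 note: share of cells whose green reporter signal exceeds an intensity cutoff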
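Assay system: TRM-6 insulin promoter–eGFP reporter cells / Input: 1,000 cells per well / Medium: Low-glucose (5.5 mM) medium with tamoxifen / Also added: tamoxifen inducer, 0.75 µM, in seeding medium / Timing: overnight tamoxifen, then two-day compound incubation at 37 °C / Signal: automated fluorescence imaging of paraformaldehyde-fixed, Hoechst-counterstained cells, green channel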
Large screens that a line does not name were inactive. Many of the other results were omitted from the sample, so hits are more common in it than they were.

O=C(Nc1ccc(OC(F)(F)C(F)F)c(NC(=O)c2cccc(F)c2)c1)c1cccc(F)c1	none
O=C(c1nn(Cc2ccccc2)c(=O)c2ccccc12)N1CCN(C/C=C/c2ccccc2)CC1	none
COc1ccccc1-n1ccnc1SCC(=O)NCc1ccco1	none
CS(=O)(=O)c1ccc(C(=O)N2CCN(Cc3ccccc3)CC2)cc1	none
COc1ccccc1NS(=O)(=O)c1cccc2cccnc12	none
O=C(Cn1cccc1C(=O)c1ccccc1)NCc1cccc(Cl)c1	INS promoter act 387
CCc1ccc(-c2cc(C(F)(F)F)n3nc(C(=O)Nc4cnn(Cc5ccc(C)cc5)c4)cc3n2)s1	none
CC(C)[C@H](NC(=O)[C@H](CC(=O)O)NC(=O)[C@H](CCCCN)NC(=O)[C@@H](N)CCCN=C(N)N)C(=O)N[C@@H](Cc1ccc(O)cc1)C(=O)O	none
O=C(NCc1ccccc1)N1CCC(c2nc3ccccc3[nH]2)CC1	none
CCOc1ccc(C(=O)NC(=S)Nc2ccccc2N2CCC(C)CC2)cc1[N+](=O)[O-]	none
Clc1ccc(OCc2nnc(SCc3nc4ccccc4[nH]3)n2Cc2ccco2)cc1	INS promoter act 129
O=C(COC(=O)c1cn(-c2ccccc2)nc1-c1cccnc1)NC1CC1	none
COc1ccc(C2(NC(C)=O)CCN(C(=O)c3cccs3)CC2)cc1	none
CC(=O)c1cn(CC(=O)NCc2cccnc2)c2ccccc12	none
CCN(CC)c1ccc(NC(=O)Nc2ccc(C(C)=O)cc2)cc1	none
Cc1ccc(-c2noc(CN(C(=O)c3cccs3)C(C)C)n2)cc1	none
COc1ccc(CCNC(=O)CSc2nc(O)c(C(C)C)c(=O)[nH]2)cc1OC	none
CCn1c(NC(=O)Nc2ccccc2OC)nc2ccccc21	none
COCCCNC(=O)C1CC(=O)N(Cc2ccc(OC)cc2)C1 (configuration not stated)	none
CCS(=O)CCSc1nc2ccccc2s1 (configuration not stated)	none
CCCC(=O)Nc1ccc(Cl)c(NC(=O)c2cccnc2Cl)c1	none
COc1cc(/C=N/NC(=O)c2ccncc2)ccc1OC(=O)c1ccc([N+](=O)[O-])cc1	none
N/C(Cc1cccs1)=N\OC(=O)COc1ccc(Cl)cc1Cl	none
CC1Cc2nc(SCC(=O)OCc3ccccc3)n(C)c(=O)c2S1 (configuration not stated)	none
CCN(C(=O)Cc1c(C(=O)O)n(C)c2ccccc12)c1ccc(F)cc1	none
COc1ccc(C(=O)Nc2c(C)csc2C(=O)O)cc1	none
CN1CCN(S(=O)(=O)c2ccc(N(C)CC(=O)Nc3ccc(F)cc3)nc2)CC1	none
O=C(c1cccc(NS(=O)(=O)c2cccc([N+](=O)[O-])c2)c1)N1CCOCC1	none
CCC(C(=O)O)P(=O)(c1ccc(Cl)cc1)c1ccc(Cl)cc1 (configuration not stated)	none
CCC(C)N1C(=O)/C(=C/c2c(NCCCOC(C)C)nc3c(C)cccn3c2=O)SC1=S (configuration not stated)	INS promoter act 164
CCCC(C)C(=O)NCc1ccc2c(c1)OCO2 (configuration not stated)	none
O=C1C2C(C(=O)N1/N=C/c1cccc([N+](=O)[O-])c1)C1C=CC2C12CC2 (configuration not stated)	none
COc1ccc(CSCC(=O)Nc2ccccc2SC)cc1	INS promoter act 367
Cc1ccc(C(=O)NC(=S)Nc2nc(-c3cccc([N+](=O)[O-])c3)cs2)c(Cl)c1	none
COC(=O)c1cccnc1-n1c(=O)c2cccnc2n(Cc2cccc(C(F)(F)F)c2)c1=O	none
N#CC(C#N)=C(N)CSc1cccc[n+]1[O-]	none
COc1ccc(OC)c(NC(=O)CCNS(=O)(=O)c2ccc3c(c2)oc(=O)n3C)c1	none
COc1ccccc1N1CCN(c2cc(N3CCCC3)nc(C)n2)CC1	none
O=C1c2cccnc2C(O)N1Cc1ccc(F)cc1 (configuration not stated)	none
O=C(CCCn1c(=S)[nH]c2cc3c(cc2c1=O)OCO3)NC1CC1	none
Clc1ccc(/C=N/c2c(-c3ccc(Cl)cc3)nc3n2CCS3)cc1	none
CC(C)(C)c1ccc(/C=C/C(=O)N2CCCCC2)cc1	INS promoter act 335
O=C(NCc1ccccn1)C1CCN(S(=O)(=O)c2ccccc2)CC1	none
CCOc1ccc(NC(=S)N2CCCN(Cc3cc(C)ccc3C)C2)cc1	none
O=C(COC(=O)c1ccc(Sc2ccccc2)c([N+](=O)[O-])c1)NC1CCCc2ccccc21 (configuration not stated)	none
COc1ccc(CN2C(=O)c3cccnc3C2Nc2cc(Cl)c(OC)cc2OC)cc1 (configuration not stated)	INS promoter act 136
CCn1c(CC(=O)Nc2ccc(C)c(Cl)c2)nnc1SCC(=O)Nc1nc(C)cs1	INS promoter act 450
Cc1nnc(SCC(=O)NC2CCCCC2)s1	none
COc1cc(CNc2nnnn2C)ccc1OCc1c(F)cccc1Cl	none
O=C(Nc1cccc(C(F)(F)F)c1)n1cc(-c2ccccn2)c(N2CCOCC2)n1	none
O=C(/C=C/c1c(Cl)cccc1Cl)NCCc1ccccc1	none
CC(C)CN=C(NS(=O)(=O)c1ccccc1)C(Cl)(Cl)Cl	none
CNC(=O)Nc1ccccc1C(=O)NCc1ccccc1	none
CCOC(=O)/C(C#N)=C\c1cc(C)n(-c2ccccc2)c1C	none
COc1ccc(CCn2c(N3CCOCC3)nc3c2c(=O)[nH]c(=O)n3C)cc1	INS promoter act 100
CS(=O)(=O)N1CCC(C(=O)N2CCN(Cc3ccccc3)CC2)CC1	INS promoter act 438
COc1cc(-c2nnc(SC(C)C(=O)Nc3c(C)n(C)n(-c4ccccc4)c3=O)o2)cc(OC)c1OC (configuration not stated)	none
CCOC(=O)N1CCN(C(=O)C2CCCN(S(=O)(=O)c3ccc(C)cc3)C2)CC1 (configuration not stated)	none
COc1ccccc1CNC(=O)C(CCSC)NS(=O)(=O)c1ccc2c(c1)oc(=O)n2C (configuration not stated)	INS promoter act 164.3
O=[N+]([O-])c1ccc(N2CCN(S(=O)(=O)c3ccc4ccccc4c3)CC2)cc1NCC1CCCO1 (configuration not stated)	none
Cc1ccc(Nc2nc(N)c([N+](=O)[O-])c(N3CCC(C)CC3)n2)cc1C	INS promoter act 529
COc1ccc(CCn2c(-n3nc(C)cc3C)nc3c2c(=O)[nH]c(=O)n3C)cc1	none
COc1cc2c3nnc(-c4ccccc4)c-3cn(Cc3ccccc3F)c2cc1OC	INS promoter act 525
Cc1oc(-c2ccccc2F)nc1CN1CCC(C(=O)NC2CCCc3ccccc32)CC1 (configuration not stated)	none
COC(=O)C1CSC(C(=O)OC)N1C(=O)Nc1ccc(Cl)cc1 (configuration not stated)	none
CCCN1C(=O)/C(=C\C=C2/Sc3ccccc3N2CC)SC1=S	INS promoter act 388
CC1CCN(S(=O)(=O)c2ccc3nc(-c4ccccn4)cc(C(=O)NCCN(C)Cc4ccccc4)c3c2)CC1	none
CCN(CC)CCn1c(OC)cc(=O)[nH]c1=O	INS promoter act 500.0
Cc1cc(C)nc(NC(=O)CSc2nc3ccccc3s2)n1	none
CCN1CCN(c2nc(Nc3cccc(C)c3)nc(N)c2[N+](=O)[O-])CC1	none
COc1ccccc1/C=C/C(=O)NC(=S)N(C)C1CCCCC1	none
Cc1ccccc1NC(=O)c1cccc(C(F)(F)F)c1	none
CCOC(=O)c1c(NC(=O)COC(=O)c2nc(Cl)ccc2Cl)sc2c1CCC2	none
O=C1OCC(CO)(CO)N=C1NNc1ccccc1Cl	none
O=C(NNC(=O)[C@H]1CC=CC[C@H]1C(=O)O)c1ccc(Cl)cc1Cl	none
CC(C(=O)NC1=NCCS1)N1C(=O)C2CC=CCC2C1=O (configuration not stated)	INS promoter act 121.4
O=C(CSc1nnc(Cc2cccs2)n1Cc1ccco1)Nc1cc(Cl)cc(Cl)c1	none

High-throughput results as filed in PubChem.
